# High-throughput results: PubChem, Sanford-Burnham Center for Chemical Genomics
# Not all results are given here.
# Apaf1 activ: activates human Apaf-1 apoptosome; O14727; Apaf-1 apoptosome caspase-3 activation, DEVD-Rh110 fluorescence; active compounds read low; activity change, negative = activation, % at 20 µM; 0.31% of 330,000 active;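 active means activity change at or below -40% at 20 µM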
# Target sequence (O14727 whole entry, looked up): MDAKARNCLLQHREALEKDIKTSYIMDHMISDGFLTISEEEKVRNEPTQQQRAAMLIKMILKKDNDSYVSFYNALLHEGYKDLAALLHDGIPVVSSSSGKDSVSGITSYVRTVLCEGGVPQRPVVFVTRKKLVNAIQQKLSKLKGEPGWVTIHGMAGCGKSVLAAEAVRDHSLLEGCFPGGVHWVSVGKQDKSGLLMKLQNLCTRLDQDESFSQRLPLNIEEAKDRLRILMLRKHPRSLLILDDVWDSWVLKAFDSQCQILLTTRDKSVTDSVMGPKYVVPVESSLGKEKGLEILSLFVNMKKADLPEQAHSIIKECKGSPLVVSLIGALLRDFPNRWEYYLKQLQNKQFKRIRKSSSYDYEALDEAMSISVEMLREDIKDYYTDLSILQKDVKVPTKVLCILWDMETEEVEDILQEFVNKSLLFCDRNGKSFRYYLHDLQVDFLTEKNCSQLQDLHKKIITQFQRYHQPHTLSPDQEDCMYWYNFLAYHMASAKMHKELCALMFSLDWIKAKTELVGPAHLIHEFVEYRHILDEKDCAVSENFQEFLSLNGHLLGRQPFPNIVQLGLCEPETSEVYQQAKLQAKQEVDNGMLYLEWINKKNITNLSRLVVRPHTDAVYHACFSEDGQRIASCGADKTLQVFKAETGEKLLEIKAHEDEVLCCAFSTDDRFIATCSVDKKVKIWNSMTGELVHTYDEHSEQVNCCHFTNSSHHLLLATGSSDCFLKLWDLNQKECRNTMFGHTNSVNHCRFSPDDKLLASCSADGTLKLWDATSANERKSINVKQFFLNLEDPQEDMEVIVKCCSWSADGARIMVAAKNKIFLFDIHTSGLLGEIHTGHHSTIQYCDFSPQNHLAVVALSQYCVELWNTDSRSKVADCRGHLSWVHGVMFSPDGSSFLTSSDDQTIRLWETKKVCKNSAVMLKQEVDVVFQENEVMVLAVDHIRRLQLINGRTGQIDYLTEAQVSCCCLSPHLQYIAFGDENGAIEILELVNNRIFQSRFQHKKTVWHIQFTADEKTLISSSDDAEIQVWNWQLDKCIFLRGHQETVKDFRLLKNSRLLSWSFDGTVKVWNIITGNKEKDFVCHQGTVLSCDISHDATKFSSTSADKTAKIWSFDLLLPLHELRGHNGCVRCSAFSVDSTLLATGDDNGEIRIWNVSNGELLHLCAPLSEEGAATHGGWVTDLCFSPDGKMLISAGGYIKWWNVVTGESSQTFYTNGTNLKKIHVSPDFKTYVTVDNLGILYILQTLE
#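 System: Reconstituted apoptosome of Apaf-1, cytochrome c, caspase-9, procaspase-3 | Reagent: dATP, cytochrome c, and (Z-DEVD)2-Rh110 caspase-3 substrate | Times: 30 min compound preincubation and 50 min reaction, both room temperature | Detection: Caspase-3-released Rh110 fluorescence, 540 nm emission, 480 nm excitation | Measure: Caspase-3 activity via Apaf-1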
# Rh110 act interf: interferes with Rh110 fluorescence, flagging false Apaf-1 activators; Rh110 fluorescence interference, quenched caspase reaction, Ex480/Em540; fluorescence interference (activity change), % at 20 µM, hits read low; 980 tested, under 10 active; shares compounds with Apaf1 activ;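 active means mean activity change at or below -40% when tested at 20 µM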
# Apaf-1 act conf: Apaf-1 (human) activation, single-dose confirmed. shares compounds with Apaf1 activ. reconstituted apoptosome caspase-3 activity, DEVD-Rh110 fluorescence; active compounds read low. activity change, negative = activation, % at 20 µM. 5% of 980 active. AID 504617;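 active means mean activity change at or below -40%, meaning activation of 40% or more, at 20 µM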
# Fluor interf act: Apaf-1 activator counter-screen fluorescence artifact; shares compounds with Apaf1 activ; fluorescence interference counterscreen, Apaf-1 activator assay; 55 tested, under 10 active; EC50, µM; call rule not given here
# Starred values were filed as active, the others as inactive; / = not tested or not shown.
SMILES,Apaf1 activ,Rh110 act interf,Apaf-1 act conf,others
CC(=O)Nc1ccc(NC(=O)C2CC(=O)Nc3nc4ccccc4n32)cc1 (stereo not given),-43*,6,9,
C#CCOCCOCCOCCNc1nc(N2CCN(C(=O)CCCCCCCCCCNC(=O)[C@H]([C@@H](C)CC)n3cc(CCCCCN)nn3)CC2)nc(N2CCN(C(=O)CCCCCCCCCCNC(=O)[C@@H]([C@H](C)O)n3cc(C)nn3)CC2)n1,50,/,/,
COc1ccc(-n2c(NC(=O)c3ccco3)c(C#N)c3nc4ccccc4nc32)cc1,96,/,/,
O=C(N/N=C\c1ccc(-c2ccccc2[N+](=O)[O-])o1)C1COc2ccccc2O1 (stereo not given),79,/,/,
CC(C)N(C(=O)[C@H]1C[C@H](CC(=O)NCCC2=CCCCC2)C(=O)N2CCc3c([nH]c4ccc(Cl)cc34)[C@]12C)C(C)C,44,/,/,
CC(C)Oc1ccc(C2NC(=O)c3ccccc3O2)cc1 (stereo not given),-98*,1,3,
C=C(C)C(=O)Nc1cccc(C2=NOC3(C2)C[C@@H](C(N)=O)N(C(=O)c2cc([N+](=O)[O-])cc([N+](=O)[O-])c2C)C3)c1 (stereo not given in full),-107*,-3,-128*,Fluor interf act=>100
COc1ccc(C(c2c(C)[nH]n(-c3ccccc3)c2=O)c2c(C)[nH]n(-c3ccccc3)c2=O)cc1OC,97,/,/,
Cc1cc(C)n(CC(C)C(=O)O)n1 (stereo not given),-165*,0,-104*,Fluor interf act=>100
Cc1ccccc1NC1=C/C(=N\S(=O)(=O)c2cccs2)c2ccccc2C1=O,97,/,/,
CCOC(=O)c1c(N)n(CCOC(=O)c2cccs2)c2nc3ccccc3nc12,95,/,/,
C=C(C)C(=O)Nc1cccc(C2=NOC3(C2)C[C@@H](C(N)=O)N(C(=O)c2ccc(Cl)cc2)C3)c1 (stereo not given in full),-204*,12,-127*,Fluor interf act=>100
CCC(C(=O)NCc1ccco1)n1nc(C)c2c(C)n(-c3ccccc3)nc2c1=O (stereo not given),-86*,2,13,
COc1ccc(/C=C2/Sc3ccc(C(=O)NCCN4CCCCCC4)cc3NC2=O)cc1,49,/,/,
Cc1cccc(NC(=S)Nc2cccc3ccccc23)c1,93,/,/,
COC(=O)c1c(NC(=O)COc2ccc(Cl)cc2)sc2c1CC(C)(C)NC2(C)C,61,/,/,
COc1ccc(CC2S/C(=N/N=C/c3ccccc3O)NC2=O)cc1 (stereo not given),-524*,14,23,
CCOC12NC(=O)CC(=O)N1C(c1ccccc1)=CS2 (stereo not given),-294*,-2,13,
Cc1ccc(NC(=O)N2CCCC2C(=O)Nc2ccc3c(c2)OCCO3)cc1 (stereo not given),-83*,-1,10,
CSc1cccc(NC(=O)c2cccc3cccnc23)c1,-73*,2,13,
CC(C)c1ccc2[nH]c(O)c(N=NC(=O)c3ccc(CSc4nncn4C)cc3)c2c1,-74*,2,10,
COc1ccc2nc3cccc(OC)c3nc2c1,97,/,/,
O=C(O)c1ccc2c(c1)-c1nc3ccccc3n1C2=O,-113*,-2,-1,
Cc1[nH]n(-c2ccccc2)c(=O)c1/C=N/NC(=O)c1ccc(O)cc1O,73,/,/,
Cc1cc(=O)n(-c2ccc3ccccc3n2)[nH]1,86,/,/,
SMILES,Apaf1 activ,Rh110 act interf,Apaf-1 act conf,others
Cc1nnc(N/N=C/c2cccc(OCc3ccc(Cl)c(Cl)c3)c2)n1N,77,/,/,
CC(Oc1cccc(Cl)c1)C(=O)Nc1cc(S(=O)(=O)N2CCOCC2)ccc1N1CCCCC1 (stereo not given),48,/,/,
COc1ccc(OCc2cc(C(=O)NC3CCOCC3)no2)c2ccccc12,41,/,/,
CC(C)Oc1ccc(C(=O)NC2(C(F)(F)F)NC(=O)N(CCCc3ccccc3)C2=O)cc1 (stereo not given),-45*,6,17,
Clc1ccccc1-c1nn2c(-c3ccncc3)nnc2s1,47,/,/,
CSc1ccc2c(c1)N(CCC1CCCCN1C)c1ccccc1S2 (stereo not given),55,/,/,
O=C1/C(=N\S(=O)(=O)c2cccs2)C([n+]2ccc(CCCc3ccccc3)cc2)=C([O-])c2ccccc21,46,/,/,
O=C1c2cc(F)ccc2-n2c1nc1ccccc1c2=O,63,/,/,
CCN1CCN(S(=O)(=O)c2ccc(Cl)c(C(=O)N(C)Cc3cccs3)c2)CC1,58,/,/,
O=C(O)CCN1C(=O)/C(=C\c2ccc(OCc3ccccc3)c(OCc3ccccc3)c2)SC1=S,-56*,10,-79*,Fluor interf act=>100
CN(C)CCC(c1ccc(Br)cc1)c1ccccn1 (stereo not given),1,/,/,
CC(OC(=O)c1nn(C)c(=O)c2ccccc12)C(=O)NC1CCCCC1C (stereo not given),-50*,-3,10,
O=c1oc2cc(O)ccc2c2oc3cc(O)ccc3c12,-41*,15,18,
CCN(CC)CCNC(=O)c1ccc(NC(C)=O)cc1,-2,/,/,
COc1ccc(-c2nc3nc(C)c(Cc4ccccc4)c(=O)n3[nH]2)cc1,49,/,/,Fluor interf act=>100
S=C(Nc1ccc(Cl)cc1)Nc1cccc2cnccc12,83,/,/,
O=C1C(=O)N(CCN2CCOCC2)C(c2ccccc2)/C1=C(\O)c1ccc2c(c1)OCCO2 (stereo not given),50,/,/,
Cc1ccc(C)c(S(=O)(=O)C(C#N)c2nc3ccccc3nc2N2CCCC2)c1 (stereo not given),87,/,/,
CCOC(=O)C1=C(C)OC2(O)c3ccccc3C(=O)C12O (stereo not given),88,/,/,
COc1ccc(C(=O)N(Cc2ccccc2)c2cccc(C)c2)cc1S(=O)(=O)N1CCOCC1,45,/,/,
O=C1NC(=Nc2ccccc2)S/C1=C/c1cccs1,-300*,7,15,
C=C(C)C(=O)Nc1cccc(C2=NOC3(C2)C[C@H](C(N)=O)N(C(=O)COc2ccc(Cl)cc2)C3)c1 (stereo not given in full),-344*,0,-127*,Fluor interf act=>100
CC1(C)OC(C)(C)/C(=C/Nc2ccc(O)cc2)C1=O,48,/,/,
COc1cc(Cl)c(NC2=CC(=O)C(=O)c3ccccc32)c(OC)c1,92,/,/,
CCCCCCSc1ccc([C@@H]2[C@H]3C(=O)N(CC)C(=O)[C@H]3[C@]3(C(=O)OC)CCCN23)cc1,-225*,5,13,
SMILES,Apaf1 activ,Rh110 act interf,Apaf-1 act conf,others
COC(=O)C1=C(C)N(Cc2ccccc2)C(=NCc2ccccc2)N[C@H]1c1cccc(C(F)(F)F)c1,65,/,/,
O=C(NC1=C(Nc2ccc(F)cc2)C(=O)c2ccccc2C1=O)c1ccc(Cl)cc1,70,/,/,
COCCn1c(N)c(C#N)c2nc3ccccc3nc21,52,/,/,
Cc1cccc(C)c1N1CCN(c2n[nH]c(N)n2)CC1,-60*,3,19,
CCOC(=O)CNC(=O)C1c2ccccc2C(=O)N(c2ccc(OC)cc2)C1c1ccc(OC)cc1 (stereo not given),-42*,0,12,
Oc1cccc2c(NC(=S)Nc3ccc(OC(F)F)cc3)cccc12,65,/,/,
COc1ccc2cnn(-c3ccc(OC(F)(F)F)cc3)c(=O)c2c1OC,-49*,1,2,
O=C(NC(=S)Nc1ccccc1C(F)(F)F)c1ccccc1F,-244*,14,17,
Cc1cc(=O)[nH]c(N/N=C/c2ccc(Cl)c([N+](=O)[O-])c2)n1,-73*,4,9,
O=C1Cc2ccccc2C(=O)N1OCc1ccc(Cl)cc1,95,/,/,
